From ChEMBL document CHEMBL4513216, “Probing the Open Global Health Chemical Diversity Library for Multistage-Active Starting Points for Next-Generation Antimalarials” (ACS Infect Dis, 2020)

assay: Toxicity liver stage against HepG2, at 10uM; type: cell-based; design: test concentration 10 uM, cell line HepG2-A16-CD81EGFP; details: human, HepG2-A16-CD81EGFP cells; read-out: INHIBITION
Procedure, shortened: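 Uninfected HepG2-A16-CD81EGFP cells, 3 × 10^3 per well, 1536-well, plated on prespotted compound at 10 μM final, parasite-free screening media added to match infected plates; puromycin 10 μM positive, DMSO 0.5% negative; run in parallel with 48 h PbLuc assay at 37 °C, 5% CO2; viability by CellTiter-Glo luminescence, normalized to controls.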

SMILES	cytotoxicity at 10 µM [%]
Cn1cc(CN2CCOC[C@H]2c2nc(C(C)(C)C)co2)c2ccccc21	1.21
O=C(N[C@@H]1CNCCC[C@H]1O)c1ccc(OCc2ccccc2)cc1	-3.39
COc1ccc(CNc2c(C)cnc3c2c(=O)n(C)c(=O)n3C)cc1	2.9
CCc1nnc2ccc(N3CCN(S(=O)(=O)c4ccc(C)s4)CC3)nn12	1.5
Cc1ccc(-n2nnc(C(=O)NCC3CCCCC3)n2)cc1	-3.5
CCOCc1cncc2c1CCN(C(=O)c1cccc(C#N)c1)C2	3.55
C[C@H]1C[C@@H]2CCN(C(=O)c3ccncc3)C[C@H]2O1	-1.02
Cn1cc(CN2CC[C@H]3OCC[C@@H](C(=O)NC4CCCC4)[C@@H]3C2)cn1	0.835
CN1CCc2c(C#N)c(NCc3ccncc3)n3cnnc3c2C1	10.8
COc1ccccc1OCC(=O)n1nc(C)c(C)c1C	-5.01
Cc1cs/c(=N\C(=O)Cn2nc(N3CCSCC3)ccc2=O)[nH]1	2.33
Cc1nc(N2CCOCC2)nc2c1CN(C(=O)Cc1ccccn1)CC2	-7.61
CCn1cc(CN(C)S(=O)(=O)c2ccc(C)c(C)c2)cn1	9.65
Cc1nn(C)cc1C(=O)N1CCC(C(=O)c2nc3ccccc3s2)CC1	8.12
CC(=O)N1CCCC(c2nc(N(C)C)ncc2-c2ccccc2)C1 (configuration not stated)	14.7
CCS(=O)(=O)N1C[C@@H](O)[C@H](N2CCc3ccccc3C2)C1	-3.63
Cc1cc(C)nc(C2CCN(C(=O)CCn3ncc4ccccc43)C2)n1 (configuration not stated)	-17.3
Cc1ccccc1CC(=O)N[C@@H]1CCC[C@@H](N2CCNC(=O)C2)[C@@H]1O	-24.5
Cc1ccnn1CCC(=O)N1C[C@@H](O)[C@H](Oc2cccc(F)c2)C1	-15.8
COc1ccccc1-c1nccnc1C1CCN(C(C)=O)CC1	-1.69
CCC(=O)N1CCCC(c2ncc3c(n2)CCN(C)C3)C1 (configuration not stated)	-8.77

SMILES	cytotoxicity at 10 µM [%]
CN1CCCCC12Cc1ccccc1CN(C(=O)c1ccccc1)C2 (configuration not stated)	7.44
CC(C)C(NC(=O)N1CCS(=O)(=O)CC1)c1ccccc1Cl (configuration not stated)	13.3
COCCC(C)NS(=O)(=O)c1ccc(C)c(N(C)C)c1 (configuration not stated)	-0.2
CC1CS(=O)(=O)CCN1CCCc1ccc(C(F)(F)F)cc1 (configuration not stated)	0.715
CCc1nnc(CSc2ccccn2)o1	-2.98
Cc1ccc(S(=O)(=O)N(C)Cc2nccs2)cc1N(C)C	-9.78
CN(CC(N)=O)C(=O)CCCn1ccc2cc(Cl)ccc21	-2.13
COc1ccnc(N2CCCN(Cc3ncc(C(C)C)o3)CC2)n1	1.74
O=S(=O)(CC1CCCCO1)Nc1cnn(CC(F)F)c1 (configuration not stated)	-3.09
Cc1cc(CN(C)C(=O)NCc2ccnc(N(C)C)c2)no1	5.85
COc1cc2c(cc1OC)S(=O)(=O)N(Cc1ccccc1)C2=O	8.2
CN(C)c1cccc(C2CCCN2S(N)(=O)=O)c1 (configuration not stated)	-5.44
CC(CNC(=O)c1cnccn1)Oc1cccc(Br)c1 (configuration not stated)	1.25
Cc1cc(C)n(-c2ccc(C(=O)N3CCCC3c3cnn(C)c3)cc2)n1 (configuration not stated)	-7.41
N#Cc1cccnc1N1CCCN(CC(=O)N2CCNC(=O)C2)CC1	4.07
COc1cccc(S(=O)(=O)Cc2cc(C)on2)c1	4.03
O=C(CN1CCc2ccccc21)Nc1ccc(OC(F)F)cc1	16.8
COc1cccc(CNC(=O)c2nc3c(s2)CCN(C(C)=O)CC3)c1	-77.4
C[C@@H]1CN(C2Cc3ccccc3C2)CC[C@@]1(O)C1CCOCC1	-4.04
O=C1CCC2(CCOC2)CN1Cc1nncn1CCc1ccccc1 (configuration not stated)	-0.506
CCCn1cnnc1CNC1CCCC1	-2.27

SMILES	cytotoxicity at 10 µM [%]
Cc1ccsc1C(=O)NCc1cccnc1N(C)CCc1ccccn1	-0.678
COc1ncccc1C1CC(=O)Nc2cc(NS(C)(=O)=O)ccc21 (configuration not stated)	-8.1
Cc1[nH]ccc1C(=O)N[C@H]1CN(CCO)C[C@@H]1C1CC1	3.07
Cc1cc(CN2CCC(c3nccn3C(C)C)CC2)ccc1F	5.22
CCN1CCN(S(=O)(=O)c2ccc(Cc3cc(C)n[nH]c3=O)cc2)CC1	-8.25
O=C(O)CSc1nnc(-c2cn[nH]c2)n1-c1ccccc1Cl	-3.54
CCC(=O)NC(C)c1ccccc1C (configuration not stated)	0.245
O=C(c1ccc2c(c1)CCC2)N1C[C@@H](CN2CCOCC2)[C@@H](CO)C1	20.7
CCCN1CCCn2nc(CNS(=O)(=O)c3ccc(C)cc3)cc2C1	1.6
Cc1cc(C)c2nc(CN3CCOC(CCO)C3)cc(O)c2c1 (configuration not stated)	-9.26
CCN(c1ccc(C(=O)N2CCCC(C)C2)cc1)S(=O)(=O)CC (configuration not stated)	-8.6
NC(=O)C1CCN(C(=O)CCn2ccc3cc(Br)ccc32)CC1	-6.44
CC1CN(Cc2cnn(C)c2)CCN1c1ccc2nncn2n1 (configuration not stated)	2.69
Cc1nc(C(C)(C)C)sc1C(=O)NCCNc1ncccn1	-4.83
CCn1cc(NC(=O)C2CCN(CC(=O)NC(C)(C)CC)CC2)cn1	-1.01
CCc1nc(CN2CCN(C(=O)c3csnn3)CC2)cs1	-9.04
O=C(NCCOc1ccccc1)Nc1cc(C(F)(F)F)c[nH]c1=O	-11.9
COc1ncccc1CNC(=O)NC1CCCOc2ccccc21 (configuration not stated)	-6.14
O=C(c1ccon1)N1CCCC(n2cncn2)C1 (configuration not stated)	-8.51
CC(O)CN1CCN(C(=O)c2ccc(CN(C)C)cc2)CC1 (configuration not stated)	-8.09
Cc1nn(C)c(Cl)c1C1CCCN1C(=O)c1csnn1 (configuration not stated)	-0.121

SMILES	cytotoxicity at 10 µM [%]
CC(CNc1cncc(-n2cccn2)n1)N(C)c1ccccc1 (configuration not stated)	-4.48
NC(=O)CN1CCCN(C(=O)Cc2ccc3c(c2)OCO3)CC1	2.96
CC(C)c1nc(C2CCCN2CC(=O)Nc2nncs2)no1 (configuration not stated)	-3.13
CC(Cn1cccn1)NCc1csc(-c2ccccc2F)n1 (configuration not stated)	-7.71
COCCOc1cccc(C(=O)N2CCCC(n3cccn3)C2)c1 (configuration not stated)	-7.81
O=C(NCCO)c1sc2ncccc2c1C1CNCCO1 (configuration not stated)	11.2
COc1ccccc1Cc1cncc(N2CC(C(=O)O)C2)n1	2.71
C=C(C)CN1CCN(Cc2cnc(-c3ccccc3C)nc2)CC1	-33.6
Cc1ccc(CN(CCCN(C)C)Cc2cnc(C)n2C)o1	9.96
Cc1nnc(N2CCCC3(CN(Cc4ccncc4)CCO3)C2)o1 (configuration not stated)	-13.5
CC(C)n1c(C(=O)N2CCCC2)nc2c1CCN(C)C2	15.3
CN(Cc1cn2c(n1)CN(C1CCOC1)CC2)Cc1ccco1 (configuration not stated)	-2.15
COCCN1CC[C@H](OC)[C@@H]1Cc1ccccc1	-0.675
CC(=O)N1CCC12CCN(Cc1ccco1)CC2	1.17
O=C(C1CCOCC1)N1CCO[C@H]2[C@H](Oc3cccnc3)CC[C@@H]21	2.03
Cc1nnc([C@]23COC[C@H]2CN(Cc2nccs2)C3)o1	0.872
CCn1ncc2c1C(COC)CN(S(=O)(=O)N(C)C)C2 (configuration not stated)	12.5
CN(C)S(=O)(=O)N1CC[C@]2(C[C@@H](Oc3ncccc3F)CO2)C1	-67
O=C(NCC1CCCCC1)N1C[C@@H]2C[C@@H]1CN2	-7.78
